Test results taken from ChEMBL document CHEMBL4118097, “Selective Inhibitors of Dual Leucine Zipper Kinase (DLK, MAP3K12) with Activity in a Model of Alzheimer's Disease” (J Med Chem, 2017).

Tests used:
[1] = molecular target: Ribosomal protein S6 kinase (Homo sapiens) (UniProt P51812+Q9UBS0+O75676+Q15349+O75582+P23443+Q9UK32+Q15418); assay: Inhibition of recombinant GST-tagged human p70S6K catalytic domain expressed in baculovirus expression system at 1 uM by FRET assay relative to control
Method in brief: (§1)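 Single-point screen at 1 μM compound in a 220-kinase panel run by Life Technologies (SelectScreen). Z′-LYTE format: phosphorylation of a labeled peptide substrate read by FRET. Values are reported as percent inhibition.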

[2] = molecular target: Proto-oncogene tyrosine-protein kinase receptor Ret (Homo sapiens) (UniProt P07949); assay: Inhibition of recombinant N-terminal GST-tagged human Ret cytoplasmic domain (658 to 1114 residues) expressed in baculovirus expression system at 1 uM by FRET assay relative to control
Method in brief: (§2)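 Single-concentration screen at 1 μM in Life Technologies SelectScreen, across a 220-kinase panel. Z′-LYTE format measures phosphorylation of a labeled peptide by FRET. Results are reported as percent inhibition.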

[3] = molecular target: Vascular endothelial growth factor receptor 2 (Homo sapiens) (UniProt P35968); assay: Inhibition of recombinant His-tagged human KDR cytoplasmic domain (789 to 1356 residues) expressed in baculovirus expression system at 1 uM by FRET assay relative to control; method in brief: as §1
[4] = molecular target: Serine/threonine-protein kinase PAK 3 (Homo sapiens) (UniProt O75914); assay: Inhibition of recombinant full length His-tagged human PAK3 expressed in baculovirus expression system at 1 uM by FRET assay relative to control
[5] = molecular target: Dual specificity mitogen-activated protein kinase kinase 1 (Homo sapiens) (UniProt Q02750); assay: Inhibition of recombinant full length His-tagged human MEK1 expressed in baculovirus expression system at 1 uM by FRET assay relative to control
Chain of Dual specificity mitogen-activated protein kinase kinase 1 (Homo sapiens) (Q02750 whole entry, the tested form may be a part): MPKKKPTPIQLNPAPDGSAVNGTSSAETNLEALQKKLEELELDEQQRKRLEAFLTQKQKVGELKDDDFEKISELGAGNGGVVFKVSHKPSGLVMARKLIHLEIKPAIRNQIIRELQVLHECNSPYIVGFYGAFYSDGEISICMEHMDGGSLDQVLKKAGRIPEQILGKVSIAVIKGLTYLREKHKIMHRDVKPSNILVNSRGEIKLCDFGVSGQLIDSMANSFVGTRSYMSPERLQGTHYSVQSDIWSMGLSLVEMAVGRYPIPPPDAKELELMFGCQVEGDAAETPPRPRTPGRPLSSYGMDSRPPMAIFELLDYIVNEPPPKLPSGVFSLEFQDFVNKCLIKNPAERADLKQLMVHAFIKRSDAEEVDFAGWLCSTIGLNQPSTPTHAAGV

[6] = molecular target: Epithelial discoidin domain-containing receptor 1 (Homo sapiens) (UniProt Q08345); assay: Inhibition of recombinant GST-tagged human DDR1 (440 to 876 residues) expressed in baculovirus expression system at 1 uM by FRET assay relative to control; method in brief: as §1
[7] = molecular target: Ephrin type-A receptor 1 (Homo sapiens) (UniProt P21709); assay: Inhibition of recombinant GST-tagged human EphA1 cytoplasmic domain expressed in baculovirus expression system at 1 uM by FRET assay relative to control; method in brief: as §1
[8] = molecular target: Ephrin type-B receptor 1 (Homo sapiens) (UniProt P54762); assay: Inhibition of recombinant GST-tagged human EphB1 cytoplasmic domain expressed in baculovirus expression system at 1 uM by FRET assay relative to control; method in brief: as §1
[9] = molecular target: Ribosomal protein S6 kinase alpha-1 (Homo sapiens) (UniProt Q15418); assay: Inhibition of recombinant full length His-tagged human RSK1 expressed in baculovirus expression system at 1 uM by FRET assay relative to control
[10] = molecular target: Mitogen-activated protein kinase kinase kinase 10 (Homo sapiens, UniProt Q02779); assay: Inhibition of recombinant human full length GST-tagged MLK2 expressed in baculovirus at 1 uM by FRET assay relative to control
[11] = molecular target: Protein kinase C beta type (Homo sapiens) (UniProt P05771); assay: Inhibition of PKCbeta1 (unknown origin) at 1 uM by FRET assay relative to control
[12] = molecular target: STE20-like serine/threonine-protein kinase (Homo sapiens) (UniProt Q9H2G2); assay: Inhibition of recombinant full length GST-tagged human SLK expressed in baculovirus expression system at 1 uM by FRET assay relative to control; method in brief: as §2
[13] = molecular target: Adenosine receptor A1 (Homo sapiens) (UniProt P30542); assay: Binding affinity to recombinant human A1 adenosine receptor at 10 uM relative to control
Chain of Adenosine receptor A1 (Homo sapiens) (P30542 whole entry): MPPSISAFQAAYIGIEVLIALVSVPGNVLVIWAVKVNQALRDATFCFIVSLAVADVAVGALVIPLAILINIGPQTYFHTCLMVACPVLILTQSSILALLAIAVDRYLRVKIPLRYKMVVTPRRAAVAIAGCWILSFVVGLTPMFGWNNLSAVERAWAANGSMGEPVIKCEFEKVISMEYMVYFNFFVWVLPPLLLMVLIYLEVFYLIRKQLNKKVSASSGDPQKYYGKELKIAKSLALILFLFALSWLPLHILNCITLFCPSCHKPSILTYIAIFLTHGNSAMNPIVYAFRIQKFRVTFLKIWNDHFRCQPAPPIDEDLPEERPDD
Method in brief: (§3)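 Broad radioligand-binding and enzyme screening panel covering 42 targets (biogenic amine and neuropeptide receptors, ion channels, neurotransmitter transporters, acetylcholinesterase). Single test concentration of 10 μM. Results expressed as binding relative to control, with a hit defined as >50% of control.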

[14] = molecular target: Mitogen-activated protein kinase kinase kinase 9 (Homo sapiens, UniProt P80192); assay: Inhibition of recombinant human GST-tagged MLK1 expressed in baculovirus expression system by FRET assay
[15] = molecular target: Cyclin-dependent kinase 5/CDK5 activator 1 (Homo sapiens) (UniProt Q00535+Q15078); assay: Inhibition of recombinant full length His/GST-tagged human CDK5/p25 expressed in baculovirus expression system at 1 uM by FRET assay relative to control
Chain of Cyclin-dependent kinase 5/CDK5 activator 1 (Homo sapiens) (Q00535 whole entry, the tested form may be a part): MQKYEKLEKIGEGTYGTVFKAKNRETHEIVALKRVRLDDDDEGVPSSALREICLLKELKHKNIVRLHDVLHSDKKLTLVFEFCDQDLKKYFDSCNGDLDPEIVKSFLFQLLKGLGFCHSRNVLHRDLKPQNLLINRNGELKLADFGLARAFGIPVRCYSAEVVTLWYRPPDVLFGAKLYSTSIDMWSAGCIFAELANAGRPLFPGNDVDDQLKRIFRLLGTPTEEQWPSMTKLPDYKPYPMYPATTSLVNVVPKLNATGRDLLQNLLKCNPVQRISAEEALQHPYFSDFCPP
Chain of Cyclin-dependent kinase 5/CDK5 activator 1 (Homo sapiens) (Q15078 99-307 partner limits assumed): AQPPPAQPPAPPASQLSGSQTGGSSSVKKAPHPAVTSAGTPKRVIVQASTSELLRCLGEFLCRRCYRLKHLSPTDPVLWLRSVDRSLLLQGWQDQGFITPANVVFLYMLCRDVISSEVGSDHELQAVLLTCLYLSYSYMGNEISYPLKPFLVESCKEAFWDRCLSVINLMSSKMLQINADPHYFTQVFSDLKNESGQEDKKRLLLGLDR

[16] = molecular target: Epidermal growth factor receptor (Homo sapiens) (UniProt P00533); assay: Inhibition of recombinant GST-tagged human EGFR cytoplasmic domain (668 to 1210 residues) expressed in baculovirus expression system at 1 uM by FRET assay relative to control
Chain of Epidermal growth factor receptor (Homo sapiens) (P00533 whole entry, the tested form may be a part): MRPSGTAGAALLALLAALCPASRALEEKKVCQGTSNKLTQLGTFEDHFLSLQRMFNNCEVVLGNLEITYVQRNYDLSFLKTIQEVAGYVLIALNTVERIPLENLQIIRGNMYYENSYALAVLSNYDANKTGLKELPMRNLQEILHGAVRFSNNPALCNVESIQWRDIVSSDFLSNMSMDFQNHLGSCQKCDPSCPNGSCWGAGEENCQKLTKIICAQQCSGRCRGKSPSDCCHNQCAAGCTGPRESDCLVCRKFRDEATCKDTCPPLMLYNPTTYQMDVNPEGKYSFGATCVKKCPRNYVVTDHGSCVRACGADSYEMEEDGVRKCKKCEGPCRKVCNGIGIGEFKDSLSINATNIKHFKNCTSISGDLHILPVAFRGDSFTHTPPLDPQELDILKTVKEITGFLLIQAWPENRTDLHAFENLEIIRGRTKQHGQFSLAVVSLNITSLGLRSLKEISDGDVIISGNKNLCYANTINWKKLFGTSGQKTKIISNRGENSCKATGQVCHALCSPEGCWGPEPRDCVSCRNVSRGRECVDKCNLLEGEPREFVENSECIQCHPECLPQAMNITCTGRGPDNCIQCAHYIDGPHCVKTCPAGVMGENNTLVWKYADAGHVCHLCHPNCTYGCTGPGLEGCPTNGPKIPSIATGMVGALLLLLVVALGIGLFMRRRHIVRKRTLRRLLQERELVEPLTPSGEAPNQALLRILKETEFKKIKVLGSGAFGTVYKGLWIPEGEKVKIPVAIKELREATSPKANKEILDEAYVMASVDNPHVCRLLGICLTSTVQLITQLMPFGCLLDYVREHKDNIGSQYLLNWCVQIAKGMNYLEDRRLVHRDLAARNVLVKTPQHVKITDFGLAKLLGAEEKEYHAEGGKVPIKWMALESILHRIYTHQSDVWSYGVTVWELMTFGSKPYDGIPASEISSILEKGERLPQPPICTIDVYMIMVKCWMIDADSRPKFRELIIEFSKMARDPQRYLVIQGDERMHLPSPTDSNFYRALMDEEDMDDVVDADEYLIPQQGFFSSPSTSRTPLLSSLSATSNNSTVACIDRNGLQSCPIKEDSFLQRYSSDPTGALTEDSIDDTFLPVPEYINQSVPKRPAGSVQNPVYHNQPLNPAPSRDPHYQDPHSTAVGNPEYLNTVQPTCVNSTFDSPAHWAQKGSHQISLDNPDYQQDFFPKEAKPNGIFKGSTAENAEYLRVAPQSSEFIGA
Method in brief: (§4)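 Part of a 220-kinase panel run at a single concentration of 1 μM. Z′-LYTE format: phosphorylation of a labelled peptide read by FRET. Values reported as percent inhibition.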

[17] = molecular target: G protein-coupled receptor kinase 3 (Homo sapiens) (UniProt P35626); assay: Inhibition of recombinant full length GST-tagged human GRK3 expressed in baculovirus expression system at 1 uM by FRET relative to control; method in brief: as §2
[18] = molecular target: Mitogen-activated protein kinase kinase kinase 2 (Homo sapiens) (UniProt Q9Y2U5); assay: Inhibition of recombinant full length GST-tagged human MEKK2 expressed in baculovirus expression system at 1 uM by FRET assay relative to control; method in brief: as §4
[19] = molecular target: Aurora kinase A (Homo sapiens) (UniProt O14965); assay: Inhibition of recombinant full length His-tagged human Aurora A expressed in baculovirus expression system at 1 uM by FRET assay relative to control
Chain of Aurora kinase A (Homo sapiens) (O14965 whole entry): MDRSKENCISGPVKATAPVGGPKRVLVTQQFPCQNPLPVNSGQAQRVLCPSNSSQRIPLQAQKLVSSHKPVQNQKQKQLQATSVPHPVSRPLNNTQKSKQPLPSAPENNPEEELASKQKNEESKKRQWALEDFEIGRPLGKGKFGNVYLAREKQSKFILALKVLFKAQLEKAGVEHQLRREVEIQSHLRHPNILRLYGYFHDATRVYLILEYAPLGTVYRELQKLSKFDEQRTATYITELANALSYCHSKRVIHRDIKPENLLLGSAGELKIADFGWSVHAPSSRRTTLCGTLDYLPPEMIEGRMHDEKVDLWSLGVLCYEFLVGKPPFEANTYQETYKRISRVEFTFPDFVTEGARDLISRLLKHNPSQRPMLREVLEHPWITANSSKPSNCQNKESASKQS

[20] = species: Homo sapiens; assay: Binding affinity to KATP (unknown origin) receptor at 10 uM relative to control; method in brief: as §3
[21] = molecular target: Macrophage-stimulating protein receptor (Homo sapiens) (UniProt Q04912); assay: Inhibition of recombinant GST-tagged human Ron cytoplasmic domain ([…] to 1400 residues) expressed in baculovirus expression system at 1 uM by FRET assay relative to control; method in brief: as §1
Chain of Macrophage-stimulating protein receptor (Homo sapiens) (Q04912 25-304 limits assumed): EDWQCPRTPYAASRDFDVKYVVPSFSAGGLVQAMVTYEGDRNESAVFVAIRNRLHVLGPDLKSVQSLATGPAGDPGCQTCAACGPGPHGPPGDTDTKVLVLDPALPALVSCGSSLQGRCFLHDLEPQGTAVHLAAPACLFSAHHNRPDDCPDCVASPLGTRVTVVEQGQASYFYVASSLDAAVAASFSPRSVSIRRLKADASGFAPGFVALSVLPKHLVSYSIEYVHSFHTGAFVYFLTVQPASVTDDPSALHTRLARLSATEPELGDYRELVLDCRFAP
Chain of Macrophage-stimulating protein receptor (Homo sapiens) (Q04912 310-1400 limits assumed): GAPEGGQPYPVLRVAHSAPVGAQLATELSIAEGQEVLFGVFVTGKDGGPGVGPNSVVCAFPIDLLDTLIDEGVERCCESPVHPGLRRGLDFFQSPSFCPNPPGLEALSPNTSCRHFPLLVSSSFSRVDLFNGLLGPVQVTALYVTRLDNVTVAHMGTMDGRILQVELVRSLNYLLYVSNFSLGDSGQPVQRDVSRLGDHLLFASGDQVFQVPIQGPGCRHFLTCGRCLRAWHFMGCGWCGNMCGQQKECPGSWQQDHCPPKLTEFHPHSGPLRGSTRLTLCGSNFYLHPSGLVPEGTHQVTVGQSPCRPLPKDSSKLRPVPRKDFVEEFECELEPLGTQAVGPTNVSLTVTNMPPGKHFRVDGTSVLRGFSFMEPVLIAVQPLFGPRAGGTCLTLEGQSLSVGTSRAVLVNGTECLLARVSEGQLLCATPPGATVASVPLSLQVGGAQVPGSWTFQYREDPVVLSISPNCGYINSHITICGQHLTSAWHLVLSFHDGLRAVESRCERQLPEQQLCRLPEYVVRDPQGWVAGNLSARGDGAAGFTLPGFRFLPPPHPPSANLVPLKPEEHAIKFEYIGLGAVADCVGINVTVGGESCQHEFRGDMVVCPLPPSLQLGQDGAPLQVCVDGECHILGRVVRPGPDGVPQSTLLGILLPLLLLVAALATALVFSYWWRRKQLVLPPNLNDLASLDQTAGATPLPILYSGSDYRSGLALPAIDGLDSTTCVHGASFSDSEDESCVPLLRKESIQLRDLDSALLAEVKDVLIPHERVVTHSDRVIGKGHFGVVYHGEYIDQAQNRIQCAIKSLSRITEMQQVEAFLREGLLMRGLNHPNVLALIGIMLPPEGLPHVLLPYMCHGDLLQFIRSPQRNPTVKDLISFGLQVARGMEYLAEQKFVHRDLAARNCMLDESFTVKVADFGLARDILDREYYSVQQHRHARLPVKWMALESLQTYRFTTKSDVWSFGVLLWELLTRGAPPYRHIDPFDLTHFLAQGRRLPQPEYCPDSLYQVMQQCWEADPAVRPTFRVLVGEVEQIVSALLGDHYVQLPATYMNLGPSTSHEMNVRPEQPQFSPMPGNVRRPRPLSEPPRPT

[22] = molecular target: Activated CDC42 kinase 1 (Homo sapiens) (UniProt Q07912); assay: Inhibition of recombinant GST-tagged human TNK2 catalytic/cytoplasmic domain (110 to 476 residues) expressed in baculovirus expression system at 1 uM by FRET assay relative to control; method in brief: as §1
[23] = molecular target: Endothelin-1 receptor (Homo sapiens) (UniProt P25101); assay: Binding affinity to recombinant human ETA receptor at 10 uM relative to control; method in brief: as §3
[24] = molecular target: Angiopoietin-1 receptor (Homo sapiens) (UniProt Q02763); assay: Inhibition of recombinant GST-tagged human Tie2 cytoplasmic domain (817 to 1101 residues) expressed in baculovirus expression system at 1 uM by FRET assay relative to control; method in brief: as §1
[25] = molecular target: Serine/threonine-protein kinase TBK1 (Homo sapiens) (UniProt Q9UHD2); assay: Inhibition of recombinant full length GST-tagged human TBK1 expressed in insect cells at 1 uM by FRET assay relative to control; method in brief: as §2
Chain of Serine/threonine-protein kinase TBK1 (Homo sapiens) (Q9UHD2 whole entry): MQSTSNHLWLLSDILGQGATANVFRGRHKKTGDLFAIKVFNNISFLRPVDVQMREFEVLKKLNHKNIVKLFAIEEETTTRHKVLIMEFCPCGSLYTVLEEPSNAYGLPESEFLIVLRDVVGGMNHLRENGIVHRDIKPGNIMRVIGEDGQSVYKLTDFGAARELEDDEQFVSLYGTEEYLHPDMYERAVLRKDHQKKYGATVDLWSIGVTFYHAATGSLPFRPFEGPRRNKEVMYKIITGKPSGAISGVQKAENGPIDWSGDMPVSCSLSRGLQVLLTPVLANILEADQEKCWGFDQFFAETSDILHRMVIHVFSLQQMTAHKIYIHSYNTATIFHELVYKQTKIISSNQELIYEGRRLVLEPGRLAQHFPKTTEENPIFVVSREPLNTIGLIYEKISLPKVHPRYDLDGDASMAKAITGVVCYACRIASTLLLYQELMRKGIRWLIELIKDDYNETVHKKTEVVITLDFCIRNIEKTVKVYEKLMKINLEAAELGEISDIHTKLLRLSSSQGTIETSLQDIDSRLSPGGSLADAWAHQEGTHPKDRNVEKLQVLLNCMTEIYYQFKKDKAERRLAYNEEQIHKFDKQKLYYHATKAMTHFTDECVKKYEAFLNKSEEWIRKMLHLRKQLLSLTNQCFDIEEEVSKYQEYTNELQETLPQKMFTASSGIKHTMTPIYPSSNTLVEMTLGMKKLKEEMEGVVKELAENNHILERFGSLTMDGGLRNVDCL

Row | Structure (SMILES) | inhibition [1] [%] | inhibition [2] [%] | inhibition [3] [%] | inhibition [4] [%] | inhibition [5] [%] | inhibition [6] [%] | inhibition [7] [%] | inhibition [8] [%] | inhibition [9] [%] | inhibition [10] [%] | inhibition [11] [%] | inhibition [12] [%] | Activity [13] [%] | IC50 [14] [µM] | inhibition [15] [%] | inhibition [16] [%] | inhibition [17] [%] | inhibition [18] [%] | inhibition [19] [%] | Activity [20] [%] | also measured
1 | Nc1ncc(-c2cc([C@H]3[C@@H]4CN(C5COC5)C[C@@H]43)n(CC3CC3)n2)cc1C(F)(F)F | 6.9 | 17.7 | 35 | 17.2 | 0 | -1.5 | 30.8 | 5.9 | 2.1 | 13.2 | -7.3 | 4.8 | > 50 | 3.5 | 9.6 | -1.1 | 0.5 | 4 | 27.2 | > 50 | inhibition [21]: 0.6%; inhibition [22]: 0.3%; Activity [23]: > 50%; inhibition [24]: 4.6%; inhibition [25]: 5.3%
2 | CC(C)n1nc(-c2cnc(N)c(OC(F)(F)F)c2)cc1[C@H]1[C@@H]2CN(C3COC3)C[C@@H]21 | 4.5 | 9.1 | 10.6 | 3.6 | 14.8 | 5.2 | 13.5 | 10.1 | 5.5 | 10.9 | 1.1 | 4.9 | > 50 | 5.92 | -0.8 | -2 | -2.3 | 0.5 | 16.2 | > 50 | inhibition [21]: 5.9%; inhibition [22]: 1.3%; Activity [23]: > 50%; inhibition [24]: 13.7%; inhibition [25]: 9.4%
